In ChEMBL document CHEMBL4373686, “Methyl sulfonamide substituents improve the pharmacokinetic properties of bicyclic 2-pyridone based Chlamydia trachomatis inhibitors” (Medchemcomm, 2019):
≈ marks a conversion by molar mass, not a printed value.

Experiments:
[1] = system: Chlamydia trachomatis; assay: Antibacterial activity against Chlamydia trachomatis 434/Bu serovar L2/ATCC VR-902B in HeLa 229 cells infected with cell lysates from 48 hrs at 2.5 uM compound treated HeLa 229 cells with Chlamydia trachomatis infection assessed as inhibition of reinfection and measured after 48 hrs post re-infection by DAPI staining based arrayscan automated microscopic method relative to control; assay type: functional, organism-based
In short: (§1)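 HeLa 229 cells infected with C. trachomatis L2 EBs at MOI 0.3–0.5; compound added in RPMI 1 h post infection; 44–48 h, then water lysis. 10-fold serial dilutions of lysate reinfect fresh HeLa; 44–46 h, methanol fixed, anti-Chlamydia/FITC antibody plus DAPI stain, IFUs counted by automated microscopy; % IFU versus DMSO control; three independent experiments, duplicates.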

[2] = system: Chlamydia trachomatis; assay: Antibacterial activity against Chlamydia trachomatis 434/Bu serovar L2/ATCC VR-902B in HeLa 229 cells infected with cell lysates from 48 hrs at 1 uM compound treated HeLa 229 cells with Chlamydia trachomatis infection assessed as inhibition of reinfection and measured after 48 hrs post re-infection by DAPI staining based arrayscan automated microscopic method relative to control; assay type: functional, organism-based; in short: as §1
[3] = system: HeLa 229; assay: Cytotoxicity against human HeLa 229 cells assessed as cell viability at 10 uM after 48 hrs resazurin dye based fluorescence method relative to control; conditions: hela 229, 48 h
In short: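 HeLa cells in colorless DMEM with 10% FBS, compound in 0.5% DMSO for 48 h; resazurin added, 3 h at 37 °C, 5% CO2, dark; fluorescence ex 535/em 595 nm; triplicate wells as percent of DMSO control.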

[4] = Solubility of compound in PBS at 0.2 to 0.5 mg after 48 hrs by LC-MS/MS based shake flask method; assay type: physicochemical
[5] = Apparent permeability from apical to basolateral side in human Caco2 cells at 1 uM after 15 to 60 mins by LC-MS/MS analysis; assay type: ADME, cell-based; conditions: caco-2, 1 µM
In short: (§2)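 Caco-2 monolayers (passage 94–105) used on day 21 on filter supports; 1 μM donor solution applied apical or basolateral, pH 7.4 both chambers, 37 °C, 500 rpm stirring. Receiver sampled at 15, 30, 60 min, donor at 60 min for mass balance; LC-MS/MS with warfarin internal standard.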

[6] = Efflux ratio of apparent permeability in human Caco2 cells at 1 uM after 15 to 60 mins by LC-MS/MS analysis; assay type: ADME, cell-based; conditions: caco-2, 1 µM; in short: as §2
[7] = Fraction unbound in CD-1 mouse plasma at 10 uM incubated for 4 hrs by LC-MS/MS-based equilibrium dialysis method; assay type: ADME, cell-free
In short: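 Rapid equilibrium dialysis: 10% CD-1 mouse plasma in isotonic buffer spiked to 10 μM compound, 1% DMSO final, against phosphate buffer pH 7.4; 37 °C, 900 rpm, 4 h. Matrix-matched samples precipitated with methanol, LC-MS/MS; fu corrected for plasma dilution.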

[8] = Intrinsic clearance in human liver microsomes at 1 uM incubated for 5 to 60 mins in presence of NADPH by LC-MS/MS analysis; assay type: ADME, Microsome
In short: (§3)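 Liver microsomes 0.5 mg/ml, compound 1 μM in 100 mM phosphate pH 7.4; started with 1 mM NADPH (final). Sampled 0–60 min, quenched in cold acetonitrile, parent remaining by LC-MS/MS; ln % remaining versus time fitted by linear regression.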

[9] = Intrinsic clearance in mouse liver microsomes at 1 uM incubated for 5 to 60 mins in presence of NADPH by LC-MS/MS analysis; assay type: ADME, Microsome; in short: as §3
[10] = Cmax in C3H/HeJ mouse at 1.2 mg/kg, iv measured upto 24 hrs; conditions: in vivo
[11] = Half life in C3H/HeJ mouse at 1.2 mg/kg, iv measured upto 24 hrs; conditions: in vivo
[12] = Clearance in C3H/HeJ mouse at 1.2 mg/kg, iv measured upto 24 hrs; conditions: in vivo
[13] = AUC (0 to infinity) C3H/HeJ mouse at 1.2 mg/kg, iv measured upto 24 hrs; conditions: in vivo
[14] = Volume of distribution at steady state in C3H/HeJ mouse at 1.2 mg/kg, iv measured upto 24 hrs; conditions: in vivo
[15] = Cmax in C3H/HeOuJ mouse at 0.9 mg/kg, iv measured upto 24 hrs; assay type: ADME, organism-based; parameters: dose 0.9 mg/kg, route intravenous; conditions: in vivo
In short: (§4)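 Female C3H mice, three per dose and route; IV as 50 μL tail-vein injection in PBS with 10% cremophor, 5% EtOH, 4% DMSO; PO as 100 μL gavage in lipid-vehicle/water emulsion. Tail-vein blood at 10 min (IV) and 0.5–24 h; acetonitrile mixed, methanol extracted, LC-MS/MS against spiked blank blood standards; non-compartmental analysis, errors as SD.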

[16] = AUC (0 to infinity) C3H/HeOuJ mouse at 0.9 mg/kg, iv measured upto 24 hrs; assay type: ADME, organism-based; parameters: dose 0.9 mg/kg, route intravenous, time infinity; conditions: in vivo; in short: as §4
[17] = Half life in C3H/HeOuJ mouse at 0.9 mg/kg, iv measured upto 24 hrs; assay type: ADME, organism-based; conditions: in vivo; in short: as §4
[18] = Clearance in C3H/HeOuJ mouse at 0.9 mg/kg, iv measured upto 24 hrs; assay type: ADME, organism-based; conditions: in vivo; in short: as §4
[19] = Volume of distribution at steady state in C3H/HeJ mouse at 0.9 mg/kg, iv measured upto 24 hrs; conditions: in vivo

SMILES | inhibition [1] | inhibition [2] | Activity [3] | other results
Cc1cc(F)cc(NC(=O)C2CSc3c(NS(C)(=O)=O)c(Cc4cccc5ccccc45)cc(=O)n32)c1 (racemic) | 6% | 6% | 91% | –
CS(=O)(=O)Nc1c(Cc2cccc3ccccc23)cc(=O)n2c1SCC2n1cc(-c2ccccc2)nn1 (racemic) | 88% | – | 91% | –
COc1c(Cc2cccc(C)c2C)c(N)c(=O)n2c1SCC2c1nc(-c2ccccc2)no1 (racemic) | 17% | – | 94% | –
COc1c(Cc2cccc(C)c2C)c(N)c(=O)n2c1SCC2C(=O)Nc1ccccc1 (racemic) | 25% | – | 94% | –
COc1c(Cc2cccc(C)c2C)cc(=O)n2c1SCC2c1nc(-c2ccccc2)no1 (racemic) | 1% | – | 91% | –
CS(=O)(=O)Nc1c(Cc2cccc3ccccc23)cc(=O)n2c1SCC2c1nc(-c2ccccc2)n[nH]1 (racemic) | 20% | – | 93% | –
COc1c(Cc2cccc3ccccc23)cc(=O)n2c1SCC2n1cc(-c2ccccc2)nn1 (racemic) | 81% | – | 87% | –
COc1c(Cc2cccc3ccccc23)cc(=O)n2c1SCC2C(=O)Nc1ccc(C)cc1 (racemic) | 94% | 62% | 89% | –
Nc1c(Cc2cccc3ccccc23)c(C2CC2)c2n(c1=O)C(n1cc(-c3ccccc3)nn1)CS2 (racemic) | 91% | 90% | – | solubility thermodynamic at 48 h [4]: 0.31 µM (≈ 0.152 µg/mL); Papp [5]: 0.33 ×10⁻⁶ cm/s; Ratio [6]: 0.6; Fu [7]: < 0.1%; CLH [8]: 187 µL/min/mg; CLH [9]: 135 µL/min/mg; Cmax [10]: 40 nM; t1/2 [11]: 3.7 h; CL [12]: 0.51 L/h; AUC(0-inf) [13]: 0.1 µM·h; Vdss [14]: 27 L/kg
COc1c(Cc2cccc(C)c2C)cc(=O)n2c1SCC2C(=O)Nc1cc(C)cc(F)c1 (racemic) | 95% | 77% | 90% | solubility thermodynamic at 48 h [4]: 0.32 µM (≈ 0.145 µg/mL); Papp [5]: 2.1 ×10⁻⁶ cm/s; Ratio [6]: 3.2; Fu [7]: 0.1%; CLH [8]: 184 µL/min/mg; CLH [9]: 440 µL/min/mg; Cmax [15]: 410 nM; AUC(0-inf) [16]: 0.95 µM·h; t1/2 [17]: 1.2 h; CL [18]: 0.04 L/h; Vdss [19]: 1.1 L/kg
COc1c(Cc2cccc(C)c2C)c(N)c(=O)n2c1SCC2C(=O)Nc1cc(C)cc(F)c1 (racemic) | 47% | – | 92% | –
COc1c(Cc2cccc3ccccc23)c(N)c(=O)n2c1SCC2C(=O)Nc1ccc(C)cc1 (racemic) | 51% | – | 91% | –
COc1c(Cc2cccc(C)c2C)c(N)c(=O)n2c1SCC2C(=O)Nc1ccc(C)cc1 (racemic) | 56% | – | 93% | –
Nc1c(Cc2cccc3ccccc23)c(C2CC2)c2n(c1=O)C(C(=O)Nc1ccccc1)CS2 (racemic) | 98% | 94% | – | –
CC(C)Nc1c(Cc2cccc3ccccc23)cc(=O)n2c1SCC2C(=O)Nc1ccccc1 (racemic) | 79% | 25% | 91% | –
COc1c(Cc2cccc(C)c2C)cc(=O)n2c1SCC2C(=O)Nc1ccccc1 (racemic) | 51% | 22% | 89% | –
CN(C)c1c(Cc2cccc3ccccc23)cc(=O)n2c1SCC2C(=O)Nc1ccccc1 (racemic) | 94% | 78% | 92% | –
Cc1cccc(NC(=O)C2CSc3c(NS(C)(=O)=O)c(Cc4cccc5ccccc45)cc(=O)n32)c1 (racemic) | -2% | – | 92% | –
O=C(Nc1ccccc1)C1CSc2c(O)c(Cc3cccc4ccccc34)cc(=O)n21 (racemic) | 21% | – | 93% | –
O=C(Nc1ccccc1)C1CSc2c(C3CC3)c(Cc3cccc4ccccc34)cc(=O)n21 (racemic) | 87% | 67% | – | –
COc1c(Cc2cccc3ccccc23)cc(=O)n2c1SCC2C(=O)Nc1ccccc1 (racemic) | 24% | – | 91% | –
CC(=O)Nc1c(Cc2cccc3ccccc23)cc(=O)n2c1SCC2C(=O)Nc1ccccc1 (racemic) | 3% | 44% | 90% | –
COc1c(Cc2cccc3ccccc23)c(N)c(=O)n2c1SCC2C(=O)Nc1ccccc1 (racemic) | 25% | – | 94% | –
COC(=O)Nc1c(Cc2cccc3ccccc23)cc(=O)n2c1SCC2C(=O)Nc1ccccc1 (racemic) | 12% | – | 88% | –
COc1c(Cc2cccc(C)c2C)cc(=O)n2c1SCC2C(=O)Nc1ccc(C)cc1 (racemic) | 98% | 71% | 88% | –
